Source: PubChem (Broad Institute)
A selection: hits, their analogues and other compounds. The true share with any hit is near 3.3%.
E-sel inducer: E-selectin induction on HUVECs; HUVEC E-selectin immunofluorescence imaging; normalized: neutral wells 0, TNF-alpha wells 100; 0.37% of 260,000 active; P16581; activation, % at 7.58 µM;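 active means mean E-selectin-positive cell signal at least 10% of the positive control, reached in at least 60% of replicates, without over 20% cell loss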
Target sequence (P16581 whole entry, looked up): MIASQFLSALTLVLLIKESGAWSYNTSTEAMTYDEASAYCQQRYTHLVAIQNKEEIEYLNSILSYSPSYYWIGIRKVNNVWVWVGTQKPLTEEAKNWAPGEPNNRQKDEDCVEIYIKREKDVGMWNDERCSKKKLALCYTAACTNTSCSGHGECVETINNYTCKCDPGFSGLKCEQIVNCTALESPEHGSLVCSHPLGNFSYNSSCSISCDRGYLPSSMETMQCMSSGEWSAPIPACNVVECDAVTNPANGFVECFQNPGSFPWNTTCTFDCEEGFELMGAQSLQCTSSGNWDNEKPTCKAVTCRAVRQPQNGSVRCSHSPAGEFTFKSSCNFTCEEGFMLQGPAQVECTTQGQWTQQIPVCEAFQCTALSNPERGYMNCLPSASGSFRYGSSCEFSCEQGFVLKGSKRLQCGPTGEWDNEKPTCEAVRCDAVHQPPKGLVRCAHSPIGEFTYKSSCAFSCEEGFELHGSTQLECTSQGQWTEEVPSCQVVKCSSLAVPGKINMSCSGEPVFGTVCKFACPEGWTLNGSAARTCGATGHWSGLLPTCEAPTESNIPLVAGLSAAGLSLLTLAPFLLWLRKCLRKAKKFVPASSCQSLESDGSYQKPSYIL
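Read-out basis: % PE-positive cells; Test system: HUVEC primary endothelial cells; Technique: immunofluorescence imaging; Dosing: single-point compound dose.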
DENV2 CPE rescue: DENV2-induced cell death inhibition. DENV2-infected cells, cytopathic effect rescue, plate reader. CPE inhibition, % at 9.99 µM. 1.7% of 350,000 active. AID 651640; in the data active means CPE inhibition above about 20%, passing the limit was not always enough; tested in BHK-21 cells
XiGFP reactiv: activators of X-chromosome reactivation in mouse fibroblasts; XiGFP mouse fibroblasts, % GFP-positive cells imaging, 3 d; cells co-treated with 5-aza-dC sensitizer; scaled so ellipticine positive control = 100%; activation, % at 7.58 µM; 0.055% of 360,000 active;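 active means mean normalized replicate activation at least 10% and every replicate at or above 10%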
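System: 68-5-11 XiGFP fibroblast line | Buffer or medium: DMEM containing 5-aza-dC | Compound: Single point | Times: Compounds 3 days, fix/stain 15 min at room temperature | Benchmarks: Positive control ellipticine, 6 µM final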
PglD DTNB: inhibitors of Campylobacter jejuni PglD acetyltransferase; purified PglD enzyme, DTNB colorimetric CoA detection; inhibition, % at 12.5 µM; 0.098% of 360,000 active; AID 602405; in the data active means inhibition above about 16%, passing the limit was not always enough
FGF22 binding-1: shifts melting point of recombinant human FGF22; Q9HCT0; recombinant FGF22 thermal shift, SYPRO orange fluorescence; percent of sucrose octasulfate shift, DMSO zero; activity (Tm shift, normalised), % at 9.99 µM; 1.5% of 340,000 active;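 active means mean Tm shift, scaled 0 neutral to 100 positive control, at about 1.3% or above, every replicate too, limit read from the data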
Statin myotox sup: suppression of simvastatin myotoxicity | C2C12 myotubes + simvastatin, ATP luminescence, 48 h; scaled: DMSO 0, geranylgeraniol control 100 | rescue of ATP level, % at 7.49 µM | 0.78% of 330,000 active;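 active means mean ATP rescue above about 67%, or every replicate alone reaching that limit, limit read from the data, passing the limit was not always enough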;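 further: myotubes were challenged with 10 µM simvastatin during compound exposure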
FGF22 binding-2: FGF22 (human) binding in thermal shift. 2% of 1,000 active. shares compounds with FGF22 binding-1. AID 720646. recombinant FGF22 thermal shift, SYPRO orange fluorescence. thermal shift activity, °C (ΔTm) at 38 µM;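 active means fitted rise in melting shift crosses a set limit at or below the top valid dose tested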
FGF22 TSA: binders of human FGF22 by thermal shift; 50 tested, under 10 active; AID 743017; Thermal shift assay, SYPRO orange, melting temperature shift; Tm shift (activity), % at 38 µM; shares compounds with FGF22 binding-1;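 active means compounds whose fitted dose curve of melting temperature shift rises past a set threshold within the tested doses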
TSA no protein: compound-only SYPRO artifact for FGF22 binders. shares compounds with FGF22 binding-1. compound-only SYPRO orange thermal shift counter-screen, no protein. AC50, µM (doses to about 38 µM). 2% of 1,000 active;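 active means rising signal whose fitted curve reaches the 0.54 level within the top valid dose, showing a melting point, actives reach about 13 µM in these data; inactive means the rest, including activity in the opposite direction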; further: value is where the raw curve crosses a fixed level and not half-maximal
A number is an active result; - = inactive; ? = inconclusive; . = no result given.

SMILES | E-sel inducer | DENV2 CPE rescue | XiGFP reactiv | PglD DTNB | FGF22 binding-1 | Statin myotox sup | FGF22 binding-2 | TSA no protein | others
O=C(O)C[C@@H]1C[C@H]2c3cc(NC(=O)Nc4ccc(C(F)(F)F)cc4)ccc3O[C@H]2[C@@H](CO)O1 | - | - | - | - | 23 | - | - | -
CO[C@@H]1CN(C)C(=O)c2cc(NC(=O)NC(C)C)ccc2OC[C@@H](C)N(C)C[C@@H]1C | - | - | - | - | 37 | - | - | -
O=C(N/N=C/c1c(O)ccc2ccccc12)c1[nH]ncc1Br | . | - | - | . | 1.3 | . | - | -
CCCNC(=O)N1CC2(CN(S(=O)(=O)CC)C2)c2c([nH]c3cc(OC)ccc23)[C@H]1CO | - | - | - | . | - | . | . | .
O=C(C[C@@H]1CC[C@@H](NS(=O)(=O)c2ccc(F)cc2)[C@H](CO)O1)NCCN1CCCCC1 | - | - | - | - | - | - | . | .
O=[N+]([O-])c1ccc(S(=O)(=O)Nc2nnc(C(F)(F)F)s2)cc1 | - | - | - | - | 1.5 | - | - | -
COCC(=O)N(C)C[C@H]1Oc2ncc(-c3ccc(C#N)cc3)cc2C(=O)N([C@H](C)CO)C[C@H]1C | - | - | - | - | - | - | . | .
CN(C(=O)Cn1nnc2ccccc2c1=O)C1CCCCC1 | - | - | - | . | 1.8 | - | - | -
C[C@H](CO)N1C[C@H](C)[C@@H](CN(C)C)Oc2cc(C#CC3CCCCC3)ccc2S1(=O)=O | - | - | - | - | - | - | . | .
Cc1ccc(OCCCC(=O)Nc2ccc(S(=O)(=O)N3CCOCC3)cc2)cc1 | - | - | - | - | 2.5 | - | - | - | FGF22 TSA=-
Cc1ccc(N(CCC#N)C(=O)COC(=O)c2cc(C)no2)cc1 | - | - | - | . | 2.8 | - | - | -
COc1ccc(S(=O)(=O)Nc2ccc3c(c2)C(=O)N([C@H](C)CO)C[C@H](C)[C@@H](CN(C)S(=O)(=O)c2ccc(C)cc2)OCCCC[C@H](C)O3)cc1 | . | . | - | - | - | . | . | .
CCCN(C)C[C@H]1Oc2cc(-c3ccncc3)ccc2S(=O)(=O)N([C@H](C)CO)C[C@H]1C | - | - | - | - | 2.1 | - | - | -
CC(C)(C)S(=O)(=O)/C(C#N)=N/Nc1ccc(Cl)cc1 | . | - | - | . | 1.7 | . | - | -
CCC(=O)Nc1nc(C)c(-c2csc(Nc3ccccn3)n2)s1 | - | - | - | . | 1.6 | . | . | -
CCNC(=O)C1(C)CCN(Cc2ccc(OC(F)(F)F)cc2)C1 (configuration not stated) | - | - | - | - | 1.4 | - | - | -
c1ccc(-c2cc(N3CCCCC3)ncn2)cc1 | . | . | . | - | . | . | . | .
COc1ccc2c3c([nH]c2c1)[C@@H](CO)N(S(C)(=O)=O)CC31CCN(C(=O)c2cccnc2)CC1 | - | - | - | . | - | . | . | .
COc1ccccc1NC(=O)N[C@H]1C=C[C@@H](CC(=O)NCc2ccc(Cl)c(Cl)c2)O[C@H]1CO | - | - | - | - | - | - | . | .
Cc1ccc(NC(=O)CN(C)C(C)C(=O)Nc2ccc(S(=O)(=O)N3CCCC3)cc2)cc1 (configuration not stated) | - | - | - | - | 13 | - | - | -
O=C(O)C1CCCN(S(=O)(=O)c2ccc(F)cc2)C1 (configuration not stated) | . | . | . | - | . | . | . | .
COc1cc(OC)c(C(=O)OCC(=O)NCC2CCCCC2)cc1OC | . | - | - | - | 9.3 | - | - | -
C[C@H]1CN([C@@H](C)CO)S(=O)(=O)c2ccc(C#CC3CCCCC3)cc2O[C@@H]1CN(C)C | - | - | - | - | 1.3 | - | - | -
CC(C)C#Cc1cnc2c(c1)C(=O)N([C@H](C)CO)C[C@H](C)[C@H](CN(C)C(=O)c1cnccn1)O2 | - | - | - | - | 1.5 | - | - | -
C[C@H](CO)N1C[C@H](C)[C@H](CN(C)C(=O)c2ccccc2)Oc2cc(Br)ccc2S1(=O)=O | - | - | - | - | - | - | . | .
SMILES | E-sel inducer | DENV2 CPE rescue | XiGFP reactiv | PglD DTNB | FGF22 binding-1 | Statin myotox sup | FGF22 binding-2 | TSA no protein | others
COc1ccc(-c2ccc(C3[C@@H]4CN(C(=O)Nc5ccccc5F)C[C@H]3N4)cc2)cc1 (some centres not stated) | - | - | - | . | . | . | . | .
O=C1NC[C@H](c2ccccc2)OC(=O)[C@@H](Cc2ccc(F)cc2)CC/C=C/C[C@H]1CC(=O)N(CCO)Cc1ccccc1 | - | - | - | - | - | - | . | .
COc1ccccc1-c1cnc2c(c1)C(=O)N([C@@H](C)CO)C[C@H](C)[C@H](CN(C)C(=O)c1cccnc1)O2 | - | - | - | - | 1.9 | - | - | -
COCC(=O)N(C)C[C@@H]1Oc2cc(C#Cc3ccccc3)ccc2S(=O)(=O)N([C@@H](C)CO)C[C@H]1C | - | - | - | - | 1.6 | - | - | -
O=C(C[C@H]1C[C@H]2c3cc(NC(=O)NC4CCCC4)ccc3O[C@H]2[C@@H](CO)O1)NC1CCCC1 | - | - | - | - | - | - | . | .
C[C@@H]1CN([C@H](C)CO)C(=O)Cc2cc(NS(=O)(=O)c3ccc(F)cc3)ccc2O[C@@H]1CN(C)Cc1ccc(C(=O)O)cc1 | - | - | - | - | - | - | . | .
CN(C(=O)CCc1nnc(CCCCc2ccccc2)o1)C1CCOCC1 | . | - | - | . | 1.4 | . | - | -
O=C(C1CCCCC1)N1CC2(C1)[C@H](c1ccccc1)[C@@H](CO)N2Cc1nccs1 | - | - | - | . | - | . | . | .
Cc1ccc(S(=O)(=O)N(C)C[C@H]2Oc3ncc(Br)cc3C(=O)N([C@@H](C)CO)C[C@H]2C)cc1 | - | - | - | - | 5.3 | - | - | -
CC(C)C#Cc1cnc2c(c1)C(=O)N([C@@H](C)CO)C[C@H](C)[C@@H](CN(C)C(=O)c1cnccn1)O2 | - | - | - | - | 1.5 | - | - | -
O=C(O)CCN(Cc1ccccc1)S(=O)(=O)c1ccccc1Cl | - | - | - | . | 2.9 | . | - | -
C[C@H](CO)N1C[C@H](C)[C@@H](CN(C)CC2CC2)OCCCC[C@H](C)Oc2ccc(NS(=O)(=O)c3ccc(Cl)cc3)cc2C1=O | - | - | - | - | - | . | . | .
C[C@H]1CCCCO[C@@H](CN(C)C(=O)C2CCCCC2)[C@@H](C)CN([C@@H](C)CO)C(=O)c2cc(NC(=O)c3ccncc3)ccc2O1 | - | ? | - | - | - | - | . | .
